In experiment [1] the test system is E. coli Δ7 prrn WT. Briefly: Growth inhibition of E. coli Δ7 prrn WT. The note with it: for antibacterial activity in words: E. coli Δ7 prrn WT compared with A1408G and G1491U strains. Type of experiment: cell-based.
Experiment [2] relates to control (WT) E. coli ribosomes. Briefly: EF-G-dependent translocation inhibition. The following applies: in vitro, WT (and A1408G) ribosomes. Type of experiment: biochemical.
Experiment [3] concerns AAC(6′)-Ib′. Kind of experiment: Relative initial rate of AME reaction, AAC. Type of experiment: biochemical.
Experiment [4] relates to ribosome. The note with it: cited from earlier work.
In experiment [5] the test system is mutant A1408G E. coli ribosomes. Briefly: EF-G-dependent translocation inhibition. Type of experiment: biochemical. The note with it: read-out: Translocation inhibition IC50, A1408G. An outline of the steps: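 Ribosomes purified from the corresponding Δ7 prrn E. coli strain carrying A1408G. The extent of EF-G-dependent translocation was measured by toeprinting across various concentrations of the test aminoglycoside. IC50 was obtained by fitting the data to the Hill equation.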

Experiment [6] deals with E. coli TolC (O). Briefly: Antibacterial MIC, E. coli TolC. Type of experiment: cell-based. The following applies: Escherichia coli.
For experiment [7], the system named is E. coli Δ7 prrn A1408G. Briefly: Growth inhibition of E. coli Δ7 prrn A1408G. The following applies: Escherichia coli. It counts as cell-based.
Experiment [8] deals with E. coli Δ7 prrn G1491U. Briefly: Growth inhibition of E. coli Δ7 prrn G1491U. It counts as cell-based. The note with it: Escherichia coli.

≈ marks a conversion by molar mass, not a printed value. Entries after “also recorded” stand apart in the source; their conditions may differ. Where only a bound is given, the exact number is not on record here.

As to `CCCCSCC1OC(OC2C(N)CC(N)C(OC3OC(CN)C(O)CC3N)C2O)C(O)C(N)C1O` (stereo not shown) [3a], the “antibacterial activity in words” value in experiment [1] was “biological activity indistinguishable from TOB”.

Consider `CCCCCCSCC1OC(OC2C(N)CC(N)C(OC3OC(CN)C(O)CC3N)C2O)C(O)C(N)C1O` (stereo not shown) [3b], for which the “antibacterial activity in words” value in experiment [1] was “virtually inactive; also recorded: antibacterial activity is completely lost”.

Regarding `CCCCCCCCCCSC[C@H]1O[C@H](O[C@@H]2[C@@H](O)[C@H](O[C@H]3O[C@H](CN)[C@@H](O)C[C@H]3N)[C@@H](N)C[C@H]2N)[C@H](O)[C@@H](N)[C@@H]1O` [3d], the “inhibition of translocation in words” value in experiment [2] was “failed to inhibit translocation”. Also, the “antibacterial activity in words” value in experiment [1] is on record as “lower activity with little-to-no h44-dependence”.

Regarding `CCCCCCCCCCCCSC[C@H]1O[C@H](O[C@@H]2[C@@H](O)[C@H](O[C@H]3O[C@H](CN)[C@@H](O)C[C@H]3N)[C@@H](N)C[C@H]2N)[C@H](O)[C@@H](N)[C@@H]1O` [3e], the “inhibition of translocation in words” value in experiment [2] was “fails to inhibit translocation”. Besides, the “antibacterial activity in words” value in experiment [1] was “lower activity with little-to-no h44-dependence”.

In the case of `CCCCCCCCCCCCCCSC[C@H]1O[C@H](O[C@@H]2[C@@H](O)[C@H](O[C@H]3O[C@H](CN)[C@@H](O)C[C@H]3N)[C@@H](N)C[C@H]2N)[C@H](O)[C@@H](N)[C@@H]1O` [3f], the “antibacterial activity in words” value in experiment [1] is “indistinguishably strong antibacterial activity”. The “relative initial rate, normalized to TOB” value in experiment [3] was above 200%. Further, in experiment [4], the “inhibition of in vitro translation in words” value was “fails to inhibit in vitro translation”.

As to `CCCCCCCCCCCCCCCCSCC1OC(OC2C(N)CC(N)C(OC3OC(CN)C(O)CC3N)C2O)C(O)C(N)C1O` (stereo not shown) [3g], the “antibacterial activity in words” value in experiment [1] was “indistinguishably strong antibacterial activity”.

On to `CCCCCCCCCCCCCCCCCCSC[C@H]1O[C@H](O[C@@H]2[C@@H](O)[C@H](O[C@H]3O[C@H](CN)[C@@H](O)C[C@H]3N)[C@@H](N)C[C@H]2N)[C@H](O)[C@@H](N)[C@@H]1O` [3h], for which the “inhibition of translocation in words” value in experiment [2] is on record as “failed to inhibit translocation”.

`CC(C)(C)c1ccc(SCC2OC(OC3C(N)CC(N)C(OC4OC(CN)C(O)CC4N)C3O)C(O)C(N)C2O)cc1` (stereo not shown) [3s]: in experiment [1], the “antibacterial activity in words” value was “virtually inactive”.

One may read the IC50 as the midpoint of a concentration-inhibition curve. Take `COc1ccccc1SC[C@H]1O[C@H](O[C@@H]2[C@@H](O)[C@H](O[C@H]3O[C@H](CN)[C@@H](O)C[C@H]3N)[C@@H](N)C[C@H]2N)[C@H](O)[C@@H](N)[C@@H]1O` [3u]: the “inhibition of translocation in words” value in experiment [2] is on record as “notably poorer inhibitors of translocation”. Further, the concentration for half-maximal inhibition (IC50) in experiment [5] amounted to 620 µM.

`NC[C@H]1O[C@H](O[C@H]2[C@H](O)[C@@H](O[C@H]3O[C@H](CSc4ccccc4F)[C@@H](O)[C@H](N)[C@H]3O)[C@H](N)C[C@@H]2N)[C@H](N)C[C@@H]1O` [3x]: the “inhibition of translocation in words” value in experiment [2] is reported as “notably poorer inhibitors of translocation”. In addition, the IC50 in experiment [5] came out at 310 µM.

On to `NCC1OC(OC2C(N)CC(N)C(OC3OC(CSc4cccc(F)c4)C(O)C(N)C3O)C2O)C(N)CC1O` (stereo not shown) [3y], for which the IC50 in experiment [5] was determined as 210 µM.

What is called MIC is the smallest concentration in the dilution series that meets the test's criterion for growth inhibition. Take `NC[C@H]1O[C@H](O[C@H]2[C@H](O)[C@@H](O[C@H]3O[C@H](CO)[C@@H](O)[C@H](N)[C@H]3O)[C@H](N)C[C@@H]2N)[C@H](N)C[C@@H]1O` [TOB, tobramycin]: the IC50 in experiment [5] came out at 700 µM. Moreover, the MIC was above 150 µg/mL in experiment [6], 18.8 µg/mL (≈ 40.2 µM) in experiment [1] (Escherichia coli), above 150 µg/mL in experiment [7] and above 150 µg/mL in experiment [8].

(Values after paper PMC4548982 (Chembiochem : a European journal of chemical biology, 2015).)
